What was measured:
[1] = In vitro inhibitory activity against Phosphatidylinositol 3-Kinase
How it was run: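 Purified PI 3-kinase from bovine brain was used as the enzyme source. Results are reported as IC50 values.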

Mus musculus [2] = assay: In vivo inhibition of tumor growth in C3H Mammary model was evaluated at dose 16 mg/kg peroral administration; assay type: functional; details: route oral
How it was run: (§1)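 Murine tumours were serially passaged as tumour fragments, implanted s.c. by trochar in the axillary region. Daily oral dosing began 1 day after implant, as a suspension in 2.5% emulphor EL-620 in 0.9% NaCl. There were 10 randomized mice per group. Tumours were measured by caliper the day after the last dose, with weight = length × width² × 0.5. Inhibition was 100 × (1 − mean treated/mean control weight). A group was toxic if lethality was >25%.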

Mus musculus [3] = assay: In vivo inhibition of tumor growth in C3H Mammary model was evaluated at dose 2.0 mg/kg peroral administration; assay type: functional; details: route oral
How it was run: (§2)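 Murine C3H mammary tumour fragments were implanted subcutaneously by trochar in the axillary region, in groups of 10 randomized mice. Oral dosing started 1 day after implant, daily ×10, as a suspension in 2.5% emulphor EL-620 in 0.9% NaCl (water for one analog). Tumour weight, calculated as length×width²×0.5 from calipers, was measured the day after the last dose. Percent inhibition was calculated versus controls. Groups with >25% lethality were scored toxic.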

Mus musculus [4] = assay: In vivo inhibition of tumor growth in C3H Mammary model was evaluated at dose 4.0 mg/kg peroral administration; assay type: functional; details: route oral; how it was run: as §2
Mus musculus [5] = assay: In vivo inhibition of tumor growth in C3H Mammary model was evaluated at dose 8.0 mg/kg peroral administration; range is 60-79%; assay type: functional; details: route oral; how it was run: as §1

SMILES	IC50 [1] [nM]	other results
C/N=C/C1=C(O)O[C@H](COC)[C@@]2(C)C1=C(O)C(=O)C1=C2[C@H](OC(C)=O)C[C@]2(C)C(=O)CC[C@@H]12	> 500	–
COC[C@H]1OC(=O)c2coc3c2[C@@]1(C)C1=C(C3=O)[C@@H]2C[C@@H](OC(C)=O)C(=O)[C@@]2(C)C[C@H]1OC(C)=O	309	–
COC[C@H]1OC(O)=C(C=N)C2=C(O)C(=O)C3=C([C@H](OC(C)=O)C[C@]4(C)C(=O)CC[C@@H]34)[C@]21C	> 500	–
CCCCS/C=C1\C(=O)O[C@H](COC)[C@@]2(C)C1=C(O)C(=O)C1=C2[C@H](OC(C)=O)C[C@]2(C)C(=O)CC[C@@H]12	52	–
COC[C@H]1OC(=O)c2coc3c2[C@@]1(C)C1=C(C3=O)[C@@H]2C[C@@H](Br)C(=O)[C@@]2(C)C[C@H]1OC(C)=O	77	–
COC[C@H]1OC(=O)c2coc3c2[C@@]1(C)C1=C(C3=O)[C@@H]2C[C@@H](O)C(=O)[C@@]2(C)C[C@H]1OC(C)=O	153	–
COC(=O)c1coc2c(O)c3c(c(C)c12)C=C[C@]1(C)C(=O)CC[C@@H]31	4600	inhibition in vivo at 16 mg/kg (Mus musculus [2]): < 60%
COC[C@H]1OC(=O)c2coc3c2[C@@]1(C)C1=C(C3=O)[C@@H]2CCC(=O)[C@@]2(C)CC1	17	inhibition in vivo at 2 mg/kg (Mus musculus [3]): < 60%; inhibition in vivo at 4 mg/kg (Mus musculus [4]): > 25%
COC[C@H]1OC(=O)c2coc3c2[C@@]1(C)C1=CC[C@]2(C)C(=O)CC[C@H]2C1C3=O (some centres undefined)	54	inhibition in vivo at 16 mg/kg (Mus musculus [2]): > 25%; inhibition in vivo at 8 mg/kg (Mus musculus [5]): 79%
